From ChEMBL document CHEMBL4689842, “EUbOPEN Chemogenomics Library wave 1” (2021)
“And” between values parts separate entries of the source, which are not always exact repeats. Identical values can stand only once.

What was measured:
Assay type in all cases: toxicity, cell-based
[1] = system: U2OS; assay: Incucyte cell viability with U2OS; conditions: human, 10 µM, compound concentration 10 uM; note: filed as whole numbers so only -1 and 0 and 1 occur
[2] = system: U2OS; assay: Multiplex assay against U2OS; conditions: human, 1 µM, compound concentration 1 uM
Outline: (§1)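 Hoechst33342, BioTracker Green Microtubule Cytoskeleton Dye, MitoTracker Red and Annexin V Alexa Fluor 680 were added to live cells at seeding, and imaging on a CQ1 microscope at 37°C and 5% CO2 followed compound addition. Gating by CellPathfinder machine learning separated cells into Hoechst high-intensity objects or normal cells, then normal cells into healthy, pyknosed or fragmented nuclei, then pyknosed cells into mitotic or apoptotic. Per cents of healthy-nucleus cells are reported for the tubulin, mitochondrial-mass and membrane-permeability phenotypes.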

[3] = system: HEK-293T; assay: Incucyte cell viability with HEK293T; conditions: human, 10 µM, compound concentration 10 uM; note: filed as whole numbers so only -1 and 0 and 1 occur
[4] = system: Fibroblast; assay: Multiplex assay against human fibroblast; conditions: 1 µM, compound concentration 1 uM; outline: as §1
[5] = system: Fibroblast; assay: Incucyte cell viability with human fibroblast; conditions: 10 µM, compound concentration 10 uM; note: filed as whole numbers so only -1 and 0 and 1 occur
[6] = 6 h, replicate number 1, timepoint 6 hours
[7] = 12 h, replicate number 1, timepoint 12 hours
[8] = 18 h, replicate number 1, timepoint 18 hours
[9] = 24 h, replicate number 1, timepoint 24 hours

SMILES: CS(=O)(=O)N1CCN(Cc2cc3nc(-c4cccc5[nH]ncc45)nc(N4CCOCC4)c3s2)CC1 [PICTILISIB]
- Growth Rate ([1]; 0 h, replicate number 1, timepoint 0 hours): 0
- Growth Rate [1, 6]: 0
- Growth Rate [1, 7]: 0
- Growth Rate [1, 8]: 0
- Growth Rate [1, 9]: 0
- Population Apoptotic (%) ([2]; 12 h, replicate 1): 69% and 53%
- Population Fragmented Nuclei (%) ([2]; 12 h, replicate 1): 22% and 12%
- Population Healthy Nuclei (%) ([2]; 12 h, replicate 1): 35% and 77%
- Population Hoechst High Intensity Objects (%) ([2]; 12 h, replicate 1): 4%
- Population Membrane Permeable-Phenotype (%) ([2]; 12 h, replicate 1): 47% and 40%
- Population Mitotic Cells (%) ([2]; 12 h, replicate 1): 30% and 46%
- Population Normal (%) ([2]; 12 h, replicate 1): 95% and 96%
- Population Tubulin-Different-Phenotype (%) ([2]; 12 h, replicate 1): 100% and 49%
- Total Cell Count ([2]; 12 h, replicate 1): 150 and 194
- Population Apoptotic (%) ([2]; 12 h, replicate 2): 74% and 45%
- Population Fragmented Nuclei (%) ([2]; 12 h, replicate 2): 13%
- Population Healthy Nuclei (%) ([2]; 12 h, replicate 2): 26% and 78%
- Population Hoechst High Intensity Objects (%) ([2]; 12 h, replicate 2): 24% and 14%
- Population Membrane Permeable-Phenotype (%) ([2]; 12 h, replicate 2): 55% and 27%
- Population Mitotic Cells (%) ([2]; 12 h, replicate 2): 25% and 54%
- Population Normal (%) ([2]; 12 h, replicate 2): 75% and 86%
- Total Cell Count ([2]; 12 h, replicate 2): 91
- Population Apoptotic (%) ([2]; 24 h, replicate 1): 91% and 73%
- Population Fragmented Nuclei (%) ([2]; 24 h, replicate 1): 16% and 11%
- Population Membrane Permeable-Phenotype (%) ([2]; 24 h, replicate 1): 84% and 29%
- Population Normal (%) ([2]; 24 h, replicate 1): 77% and 97%
- Total Cell Count ([2]; 24 h, replicate 1): 190 and 175
- Population Apoptotic (%) ([2]; 24 h, replicate 2): 94% and 86%
- Population Fragmented Nuclei (%) ([2]; 24 h, replicate 2): 21% and 13%
- Population Healthy Nuclei (%) ([2]; 24 h, replicate 2): 28% and 75%
- Population Hoechst High Intensity Objects (%) ([2]; 24 h, replicate 2): 23% and 10%
- Population Mitotic Cells (%) ([2]; 24 h, replicate 2): 5% and 13%
- Population Normal (%) ([2]; 24 h, replicate 2): 76% and 89%
- Total Cell Count ([2]; 24 h, replicate 2): 159 and 98
- Growth Rate [3, 6]: 0
- Growth Rate [3, 7]: 0
- Growth Rate [3, 8]: 0
- Growth Rate [3, 9]: 0
- Population Apoptotic (%) ([4]; 12 h, replicate 1): 64% and 41%
- Population Fragmented Nuclei (%) ([4]; 12 h, replicate 1): 35% and 14%
- Population Healthy Nuclei (%) ([4]; 12 h, replicate 1): 45% and 47%
- Population Membrane Permeable-Phenotype (%) ([4]; 12 h, replicate 1): 5% and 11%
- Population Mitochondria Different-Phenotype (%) ([4]; 12 h, replicate 1): 11% and 25%
- Population Mitotic Cells (%) ([4]; 12 h, replicate 1): 35% and 58%
- Population Normal (%) ([4]; 12 h, replicate 1): 83% and 50%
- Population Pyknosed Nuclei (%) ([4]; 12 h, replicate 1): 18% and 37%
- Total Cell Count ([4]; 12 h, replicate 1): 234 and 214
- Population Apoptotic (%) ([4]; 12 h, replicate 2): 80% and 35%
- Population Fragmented Nuclei (%) ([4]; 12 h, replicate 2): 72% and 48%
- Population Healthy Nuclei (%) ([4]; 12 h, replicate 2): 18% and 22%
- Population Hoechst High Intensity Objects (%) ([4]; 12 h, replicate 2): 38% and 35%
- Population Membrane Permeable-Phenotype (%) ([4]; 12 h, replicate 2): 18% and 9%
- Population Normal (%) ([4]; 12 h, replicate 2): 61% and 64%
- Total Cell Count ([4]; 12 h, replicate 2): 94 and 76
- Population Apoptotic (%) ([4]; 24 h, replicate 1): 65% and 68%
- Population Fragmented Nuclei (%) ([4]; 24 h, replicate 1): 38% and 24%
- Population Healthy Nuclei (%) ([4]; 24 h, replicate 1): 49% and 38%
- Population Hoechst High Intensity Objects (%) ([4]; 24 h, replicate 1): 21% and 44%
- Population Membrane Permeable-Phenotype (%) ([4]; 24 h, replicate 1): 4% and 2%
- Population Mitotic Cells (%) ([4]; 24 h, replicate 1): 34% and 31%
- Population Normal (%) ([4]; 24 h, replicate 1): 78% and 55%
- Total Cell Count ([4]; 24 h, replicate 1): 258 and 181
- Population Apoptotic (%) ([4]; 24 h, replicate 2): 80% and 73%
- Population Fragmented Nuclei (%) ([4]; 24 h, replicate 2): 63% and 56%
- Population Healthy Nuclei (%) ([4]; 24 h, replicate 2): 25% and 9%
- Population Hoechst High Intensity Objects (%) ([4]; 24 h, replicate 2): 36% and 43%
- Population Mitotic Cells (%) ([4]; 24 h, replicate 2): 20% and 26%
- Population Normal (%) ([4]; 24 h, replicate 2): 63% and 56%
- Population Tubulin-Different-Phenotype (%) ([4]; 24 h, replicate 2): 27% and 50%
- Total Cell Count ([4]; 24 h, replicate 2): 69 and 78
- Growth Rate ([5]; 0 h, replicate number 2, timepoint 0 hours): 1
- Growth Rate [5, 6]: 0
- Growth Rate [5, 7]: 0
- Growth Rate [5, 8]: 0
- Growth Rate [5, 9]: 0
